The source made the active and inactive calls. The calls are words filed in the database; no cut-off is given here.
How the values were obtained:
[1] = Cmax in mouse at 120 mg/kg, po; assay type: ADME, organism-based; set-up: dose 120 mg/kg, route oral; conditions: in vivo
[2] = Volume of distribution at steady state in mouse at 25 mg/kg, iv; assay type: ADME, organism-based; set-up: dose 25 mg/kg, route intravenous; conditions: in vivo, read-out: Vdss
Outline: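 Mouse PK, average of three animals. Solution formulation in PG/Tween80/water (40:10:50), given orally at 120 mg/kg or iv at 25 mg/kg. Tmax taken from the oral arm; Vss taken from the iv arm.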

[3] = Antitumor activity against human GEO cells xenografted in athymic mouse at 60 mg/kg, po qd for 14 days; assay type: functional; conditions: 336 h, read-out: TGI
Outline: (§1)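 Xenograft-bearing mice dosed orally once daily in propylene glycol/Tween80/water (40:10:50). TGI taken as percent tumor growth inhibition during treatment; significance from mean tumor weight at end of treatment; body weight loss and morbidity monitored.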

[4] = Clearance in mouse at 25 mg/kg, iv; assay type: ADME, organism-based; set-up: dose 25 mg/kg, route intravenous; conditions: in vivo
[5] = Mean residence time in dog at 1.5 mg/kg, iv; assay type: ADME, organism-based, Canis lupus familiaris; set-up: dose 1.5 mg/kg, route intravenous; conditions: in vivo
[6] = target: Cytochrome P450 2D6 (Homo sapiens, UniProt P10635); test: Inhibition of human CYP2D6; assay type: ADME
Sequence of Cytochrome P450 2D6 (P10635 whole entry): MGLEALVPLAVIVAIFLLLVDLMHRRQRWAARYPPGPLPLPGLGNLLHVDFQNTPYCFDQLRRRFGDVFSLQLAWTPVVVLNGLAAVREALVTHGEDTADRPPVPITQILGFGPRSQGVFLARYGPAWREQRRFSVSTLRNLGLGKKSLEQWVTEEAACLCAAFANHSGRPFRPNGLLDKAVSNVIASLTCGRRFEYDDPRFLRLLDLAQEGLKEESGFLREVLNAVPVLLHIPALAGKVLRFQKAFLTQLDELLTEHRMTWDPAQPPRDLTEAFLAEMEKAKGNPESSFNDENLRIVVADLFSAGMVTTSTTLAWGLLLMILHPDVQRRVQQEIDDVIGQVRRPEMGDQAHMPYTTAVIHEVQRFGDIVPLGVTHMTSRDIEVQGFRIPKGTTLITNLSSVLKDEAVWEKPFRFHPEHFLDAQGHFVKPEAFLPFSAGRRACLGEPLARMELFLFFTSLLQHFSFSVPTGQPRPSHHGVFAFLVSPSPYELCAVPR

[7] = target: Voltage-gated inwardly rectifying potassium channel KCNH2 (Homo sapiens, UniProt Q12809); test: Inhibition of human ERG expressed in HEK cells; assay type: cell-based, HEK293
Sequence of Voltage-gated inwardly rectifying potassium channel KCNH2 (Q12809 whole entry): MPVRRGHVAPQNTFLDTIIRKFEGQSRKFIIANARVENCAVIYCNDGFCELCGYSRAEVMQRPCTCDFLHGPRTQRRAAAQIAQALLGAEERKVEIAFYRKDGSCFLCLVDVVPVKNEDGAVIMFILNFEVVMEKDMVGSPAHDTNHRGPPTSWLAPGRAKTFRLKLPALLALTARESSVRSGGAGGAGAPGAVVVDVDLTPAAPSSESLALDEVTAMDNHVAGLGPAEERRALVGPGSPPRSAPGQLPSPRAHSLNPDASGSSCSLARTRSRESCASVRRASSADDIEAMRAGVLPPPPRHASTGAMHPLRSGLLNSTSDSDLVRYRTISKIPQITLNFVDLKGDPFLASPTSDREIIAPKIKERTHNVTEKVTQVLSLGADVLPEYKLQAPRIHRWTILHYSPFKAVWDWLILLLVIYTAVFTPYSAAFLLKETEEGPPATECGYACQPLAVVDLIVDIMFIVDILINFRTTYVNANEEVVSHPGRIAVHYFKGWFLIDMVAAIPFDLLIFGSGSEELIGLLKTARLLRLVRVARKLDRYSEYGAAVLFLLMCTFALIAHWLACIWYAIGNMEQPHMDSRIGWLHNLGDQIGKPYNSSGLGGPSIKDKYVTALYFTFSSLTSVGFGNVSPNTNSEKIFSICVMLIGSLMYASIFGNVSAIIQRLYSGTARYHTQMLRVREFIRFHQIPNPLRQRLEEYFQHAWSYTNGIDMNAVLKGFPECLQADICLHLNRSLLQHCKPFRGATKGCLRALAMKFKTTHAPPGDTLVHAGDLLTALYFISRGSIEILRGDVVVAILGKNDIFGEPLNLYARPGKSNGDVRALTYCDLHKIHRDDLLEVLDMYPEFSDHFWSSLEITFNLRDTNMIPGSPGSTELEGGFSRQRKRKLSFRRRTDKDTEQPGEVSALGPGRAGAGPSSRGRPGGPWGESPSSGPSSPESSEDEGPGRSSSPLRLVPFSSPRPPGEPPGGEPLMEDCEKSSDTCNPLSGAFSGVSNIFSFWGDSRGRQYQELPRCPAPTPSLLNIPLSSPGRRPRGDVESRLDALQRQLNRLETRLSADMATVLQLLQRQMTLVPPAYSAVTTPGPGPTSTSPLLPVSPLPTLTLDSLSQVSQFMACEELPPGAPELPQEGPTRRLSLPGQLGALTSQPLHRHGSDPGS

[8] = AUC (0 to 24 hrs) in dog at 25 mg/kg, po; assay type: ADME, organism-based, Canis lupus familiaris; set-up: time < 24 hr, dose 25 mg/kg, route oral; conditions: plasma
[9] = Cmax in BALB/c mouse at 50 mg/kg, po; assay type: ADME, organism-based; set-up: dose 50 mg/kg, route oral; conditions: in vivo
[10] = AUC (0 to 24 hrs) in rat at 10 mg/kg, po; assay type: ADME, organism-based; set-up: time < 24 hr, dose 10 mg/kg, route oral; conditions: plasma
[11] = Cmax in cynomolgus monkey at 5 mg/kg, po; assay type: ADME, organism-based, Macaca fascicularis; set-up: dose 5 mg/kg, route oral; conditions: in vivo
[12] = Oral bioavailability in cynomolgus monkey at 5 mg/kg; assay type: ADME, organism-based, Macaca fascicularis; conditions: in vivo
[13] = target: Epidermal growth factor receptor (Homo sapiens, UniProt P00533); test: Inhibition of human recombinant HER1 expressed in Sf9 cells by liquid scintillation counting
Sequence of Epidermal growth factor receptor (P00533 whole entry): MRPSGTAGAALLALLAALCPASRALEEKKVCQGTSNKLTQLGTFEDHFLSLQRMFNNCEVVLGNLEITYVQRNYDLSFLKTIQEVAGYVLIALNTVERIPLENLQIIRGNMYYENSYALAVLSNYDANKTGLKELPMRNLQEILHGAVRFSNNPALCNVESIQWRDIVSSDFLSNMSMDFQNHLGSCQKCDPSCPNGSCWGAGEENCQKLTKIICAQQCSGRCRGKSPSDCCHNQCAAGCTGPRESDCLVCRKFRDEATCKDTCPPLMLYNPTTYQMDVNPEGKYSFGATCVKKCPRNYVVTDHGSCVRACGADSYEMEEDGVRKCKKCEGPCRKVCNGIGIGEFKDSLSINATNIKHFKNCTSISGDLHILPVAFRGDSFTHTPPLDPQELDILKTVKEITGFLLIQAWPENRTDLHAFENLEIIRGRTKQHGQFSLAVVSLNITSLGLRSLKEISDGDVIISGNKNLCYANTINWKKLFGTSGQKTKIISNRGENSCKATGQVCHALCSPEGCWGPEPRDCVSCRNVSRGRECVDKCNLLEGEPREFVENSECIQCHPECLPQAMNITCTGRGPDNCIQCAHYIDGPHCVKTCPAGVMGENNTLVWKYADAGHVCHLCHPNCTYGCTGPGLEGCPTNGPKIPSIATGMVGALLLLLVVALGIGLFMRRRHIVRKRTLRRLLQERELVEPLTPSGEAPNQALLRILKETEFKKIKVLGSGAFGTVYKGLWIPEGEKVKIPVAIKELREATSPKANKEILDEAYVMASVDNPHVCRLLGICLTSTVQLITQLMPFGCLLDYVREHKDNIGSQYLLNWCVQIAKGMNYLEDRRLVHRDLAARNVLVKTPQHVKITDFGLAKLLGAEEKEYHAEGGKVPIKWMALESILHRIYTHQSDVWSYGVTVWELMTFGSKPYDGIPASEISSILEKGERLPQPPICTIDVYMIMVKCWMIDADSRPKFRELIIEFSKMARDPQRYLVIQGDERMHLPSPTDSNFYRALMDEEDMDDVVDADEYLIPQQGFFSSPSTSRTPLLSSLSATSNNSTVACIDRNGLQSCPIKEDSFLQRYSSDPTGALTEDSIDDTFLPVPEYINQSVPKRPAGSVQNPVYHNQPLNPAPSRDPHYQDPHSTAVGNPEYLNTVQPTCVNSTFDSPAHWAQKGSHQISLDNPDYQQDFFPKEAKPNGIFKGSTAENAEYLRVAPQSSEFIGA

[14] = tested on: NCI-N87; test: Antitumor activity against human NCI-N87 cells xenografted in athymic mouse at 60 mg/kg, po qd for 21 days; assay type: functional; conditions: NCI-N87, 504 h, read-out: TGI; outline: as §1
[15] = Tmax in cynomolgus monkey at 5 mg/kg, po; assay type: ADME, organism-based, Macaca fascicularis; set-up: dose 5 mg/kg, route oral; conditions: in vivo
Outline: (§2)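 Monkey PK, mean of two animals. Compound given as a solution in PEG400/Tween80/water (50:0.1:50), 5 mg/kg both orally and iv. Tmax from the oral route; steady-state volume of distribution from the iv route.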

[16] = tested on: BT-474; test: Antiproliferative activity against human BT474 cells after 72 hrs by MTT assay; assay type: functional, cell-based; conditions: BT-474, 72 h
Outline: (§3)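 Cell proliferation IC50 reported as the mean of three independent determinations. BT474 is a breast line (HER2+++/HER1+); A2780 serves as a HER-independent control.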

[17] = Protein binding in rat plasma at 10 uM by equilibrium dialysis; assay type: ADME, cell-free; conditions: read-out: PPB (converted)
[18] = Cmax in rat at 10 mg/kg, po; assay type: ADME, organism-based; set-up: dose 10 mg/kg, route oral; conditions: in vivo
[19] = tested on: NCI-N87; test: Antitumor activity against human NCI-N87 cells xenografted in athymic mouse at 180 mg/kg, po qd for 21 days; assay type: functional; conditions: NCI-N87, 504 h, read-out: TGI; outline: as §1
[20] = target: Cytochrome P450 2C9 (Homo sapiens, UniProt P11712); test: Inhibition of human CYP2C9; assay type: ADME
Sequence of Cytochrome P450 2C9 (P11712 whole entry): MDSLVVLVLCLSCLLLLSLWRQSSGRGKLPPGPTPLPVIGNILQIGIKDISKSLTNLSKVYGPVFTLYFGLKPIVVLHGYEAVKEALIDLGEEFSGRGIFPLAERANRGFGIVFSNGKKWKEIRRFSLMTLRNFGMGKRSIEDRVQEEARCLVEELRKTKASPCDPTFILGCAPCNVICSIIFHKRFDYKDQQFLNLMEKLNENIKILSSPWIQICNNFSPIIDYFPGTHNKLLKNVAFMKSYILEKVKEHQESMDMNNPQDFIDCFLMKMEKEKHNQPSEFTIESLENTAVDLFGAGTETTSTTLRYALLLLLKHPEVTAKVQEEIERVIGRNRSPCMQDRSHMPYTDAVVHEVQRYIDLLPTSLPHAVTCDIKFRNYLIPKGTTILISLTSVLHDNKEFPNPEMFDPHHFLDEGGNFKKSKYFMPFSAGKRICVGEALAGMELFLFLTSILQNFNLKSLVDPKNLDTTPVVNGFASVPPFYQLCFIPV

[21] = Metabolic stability in mouse liver microsomes assessed per mg of protein at 10 uM after 10 mins; assay type: ADME, Microsome
Outline: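 Mouse liver microsomes incubated with compound at 10 µM for 10 min; metabolic rate expressed as nmol/min/mg protein.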

[22] = Half life in dog plasma at 25 mg/kg, po; assay type: ADME, organism-based, Canis lupus familiaris; set-up: dose 25 mg/kg, route oral
[23] = AUC (0 to 24 hrs) in mouse at 120 mg/kg, po; assay type: ADME, organism-based; set-up: time < 24 hr, dose 120 mg/kg, route oral; conditions: plasma
Outline: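 Mice were dosed orally at 120 mg/kg as a solution in PG/Tween80/water (40:10:50).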

[24] = Antitumor activity against human GEO cells xenografted in athymic mouse at 120 mg/kg, po qd for 14 days; assay type: functional; conditions: 336 h, read-out: TGI; outline: as §1
[25] = Effect on action potential parameters in rabbit purkinje fiber up to 30 uM; assay type: ADME, tissue-based, Oryctolagus cuniculus
[26] = target: Epidermal growth factor receptor and ErbB2 (HER1 and HER2) (Homo sapiens) (UniProt P04626+P00533); test: Inhibition of epidermal growth factor-induced HER1/HER2 heterodimer formation in human AU565 cells at 1 uM by immunoprecipitation; assay type: cell-based
[27] = Volume of distribution at steady state in cynomolgus monkey at 5 mg/kg, iv; assay type: ADME, organism-based, Macaca fascicularis; set-up: dose 5 mg/kg, route intravenous; conditions: in vivo, read-out: Vdss; outline: as §2
[28] = Clearance in cynomolgus monkey at 5 mg/kg, iv; assay type: ADME, organism-based, Macaca fascicularis; set-up: dose 5 mg/kg, route intravenous; conditions: in vivo
[29] = Protein binding in mouse plasma at 10 uM by equilibrium dialysis; assay type: ADME, cell-free; conditions: read-out: PPB (converted)
[30] = tested on: L2987; test: Antitumor activity against human L2987 cells xenografted in athymic mouse at 60 mg/kg, po qd for 14 days; assay type: functional; conditions: L2987, 336 h, read-out: TGI; outline: as §1
[31] = Protein binding in cynomolgus monkey plasma at 10 uM by equilibrium dialysis; assay type: ADME, cell-free, Macaca fascicularis; conditions: read-out: PPB (converted)
[32] = Intrinsic permeability in human Caco-2 cells; assay type: ADME, cell-based; conditions: read-out: permeability
[33] = Oral bioavailability in mouse at 120 mg/kg; assay type: ADME, organism-based; conditions: in vivo
[34] = tested on: A2780; test: Antiproliferative activity against human A2780 cells after 72 hrs by MTT assay; assay type: functional, cell-based; conditions: A2780, 72 h; outline: as §3
[35] = target: Cytochrome P450 2C19 (Homo sapiens, UniProt P33261); test: Inhibition of human CYP2C19; assay type: ADME
Sequence of Cytochrome P450 2C19 (P33261 whole entry): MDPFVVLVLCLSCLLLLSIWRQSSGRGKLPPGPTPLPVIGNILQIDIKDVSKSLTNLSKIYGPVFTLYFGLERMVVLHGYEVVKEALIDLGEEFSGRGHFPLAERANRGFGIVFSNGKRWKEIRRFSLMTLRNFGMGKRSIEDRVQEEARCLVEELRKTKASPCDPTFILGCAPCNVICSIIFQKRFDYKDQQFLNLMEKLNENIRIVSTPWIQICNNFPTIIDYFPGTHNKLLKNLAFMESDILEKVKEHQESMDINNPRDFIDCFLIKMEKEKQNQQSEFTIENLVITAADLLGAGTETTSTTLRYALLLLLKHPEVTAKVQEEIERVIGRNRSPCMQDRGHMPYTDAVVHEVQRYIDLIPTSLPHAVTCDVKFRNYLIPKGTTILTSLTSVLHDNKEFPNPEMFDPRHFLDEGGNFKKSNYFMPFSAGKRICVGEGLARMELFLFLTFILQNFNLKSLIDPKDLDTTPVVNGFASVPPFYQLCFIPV

Structure (SMILES): Cc1c(NC(=O)OC[C@@H]2COCCN2)cn2ncnc(Nc3ccc4c(cnn4Cc4cccc(F)c4)c3)c12 [AC-480]
- Cmax [1]: 18000 nM
- Vd [2]: 4.7 L/kg
- inhibition in vivo at 60 mg/kg [3]: 39%
- clearance [4]: 21.3 mL/min/kg
- MRT [5]: 6.9 h
- IC50 [6]: > 40 µM
- IC50 [7]: 4 µM
- AUC(0-t) at 24 h [8]: 14 µM·h
- Cmax [9]: 4100 nM
- AUC(0-t) at 24 h [10]: 2.9 µM·h
- Cmax [11]: 500 nM
- bioavailability [12]: 31%
- IC50 [13]: 0.032 µM
- inhibition in vivo at 60 mg/kg [14]: 39%
- Tmax [15]: 1.5 h
- IC50 [16]: 0.31 µM
- fraction unbound at 10 µM [17]: 0.029
- Cmax [18]: 600 nM
- inhibition in vivo at 180 mg/kg [19]: 71%
- IC50 [20]: 12 µM
- Stability [21]: 0.02 nmol/min
- half-life [22]: 7.2 h
- AUC(0-t) at 24 h [23]: 147 µM·h
- inhibition in vivo at 120 mg/kg [24]: 95%
- Activity [25]: Non-toxic
- inhibition [26]: Active
- Vd [27]: 4 L/kg
- clearance [28]: 10.5 mL/min/kg
- fraction unbound at 10 µM [29]: 0.017
- inhibition in vivo at 60 mg/kg [30]: 58%
- fraction unbound at 10 µM [31]: 0.031
- Papp [32]: 21.4 ×10⁻⁶ cm/s
- bioavailability [33]: 83%
- IC50 [34]: > 10 µM
- IC50 [35]: 10 µM

Reference: ChEMBL document CHEMBL1154610, “Discovery and preclinical evaluation of [4-[[1-(3-fluorophenyl)methyl]-1H-indazol-5-ylamino]-5-methylpyrrolo[2,1-f][1,2,4]triazin-6-yl]carbamic acid, (3S)-3-morpholinylmethyl ester (BMS-599626), a selective and orally efficacious inhibitor of human epidermal growth factor receptor 1 and 2 kinases” (J Med Chem, 2009)
